Rows were chosen to be rich in hits. Some 6.6% of all compounds tested hit in one or more screens of this group.
HER2 expr 66K = inhibitors of Her2 protein expression, primary screen, SKBR-3 cells, AlphaScreen, 66K library. Receptor tyrosine-protein kinase erbB-2 (Homo sapiens), P04626. 0.69% of 65,000 active. SKBR-3 HER2 protein level, 18-24 h; active compounds read low. HER2 level % of control, % at 10 µM;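 active means HER2 level under 5% of the carrier-only control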;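 further: 100% = DMSO carrier and 0% = 500 nM PU-H71 HSP90 inhibitor; lower value means stronger loss of Her2 protein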
PostGolgi ctrl = growth inhibition of yeast control strain, primary screen, counter-screen for post-Golgi transport modulator project | efflux-deficient yeast background strain, growth absorbance A615, 16 h | 5% of 98,000 active | inhibition, % at 10 µM
tolC growth inh = growth inhibitors of E. coli tolC mutant, primary screen, strain BW25113 ΔtolC::kan, 384-well. growth inhibition, % at 10 µM (by protocol). OD615. 2.2% of 65,000 active;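 active means growth inhibition at or above a cutoff equal to the mean over every tested compound plus 3 SD, cut at about 60% in these data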;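 further: growth measured after 20 h incubation at 37 °C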
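signal = optical density read at 615 nm | test system = E. coli ΔtolC::kan strain BW25113 | timing = 20 h compound exposure of bacteria at 37 °C | buffer or medium = LB medium plus 50 µg/mL kanamycin | compound dosing = 10 µM final, single dose | evaluation = % inhibition of E. coli growth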
E coli WT exp = growth inhibitors of wild-type E. coli, primary screen, strain BW25113, expanded library, OD600; OD600 absorbance; growth inhibition, % at 100 µM; 0.15% of 98,000 active; AID 710, 2007;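 active means growth inhibition above about 50% at one test dose, limit read from the data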;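 further: growth measured after 20 h incubation at 37 °C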
PostGolgi yeast = phenotypic screen on post-Golgi transport, primary screen; post-Golgi transport phenotypic cell assay; inhibition, % at 10 µM; 0.9% of 98,000 active; AID 739, 2007;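 further: yeast cells grown in 1536-well plates; yeast grown about 18 h at 30C before absorbance read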
The depositor's hits bear a star; . = no result given. Unless noted, no stated cut-off is given here; in the data, active means inhibition above about 30%; inactive means the rest.

SMILES	HER2 expr 66K	PostGolgi ctrl	tolC growth inh	E coli WT exp	PostGolgi yeast
CCN(CC)S(=O)(=O)c1ccc(NC(=O)CC(NC(C)=O)c2ccccc2)cc1 (configuration not stated)	.	40*	.	0	-7
Cc1c(NC(=O)COC(=O)Cc2ccc(Cl)cc2)c(=O)n(-c2ccccc2)n1C	99	10	-1	2	2
CCS(=O)(=O)N1CCCC(C(=O)NC2CCC(C)CC2)C1 (configuration not stated)	110	3	-17	3	0
CCOc1ccc(-c2nc(CSCC(=O)NCCN3CCOCC3)c(C)o2)cc1	46	8	-35	7	4
Cc1ccc(NC(=O)c2ccc(-c3nn(C)c(=O)c4ccccc34)cc2)c(C)c1	.	41*	.	-15	-4
Cn1c(=O)c2nc(NCc3ccccc3)cnc2n(C)c1=O	127	-1	-13	4	35*
Cc1nn2c(-c3cccc(NC(=O)c4ccco4)c3)nnc2c2ccccc12	74	27	26	0	-2
Cc1cc(C)c(S(=O)(=O)NCCn2ccc3ccccc32)c(C)c1	.	57*	.	3	0
CCn1c(SCC(=O)N2CCCc3ccccc32)nc2c1c(=O)n(C)c(=O)n2C	116	2	8	-2	-2
O=C(Nc1ccccc1)c1cc(N2CCOCC2)nc2ccccc12	108	14	7	-9	11
O=C(CSCc1ccccc1Cl)NN1C(=O)c2ccccc2C1=O	.	-1	.	1	0
OCCNc1nc(SCc2ccccc2)nc2sc3c(c12)CCC3	.	74*	.	-17	-1
O=S(=O)(c1cccs1)N1CCC(Cc2ccccc2)CC1	92	35*	30	-15	-5
NC(=O)c1sc2nc(N3CCCCC3)c3c(c2c1N)CCCC3	94	44*	17	1	-4
CC1CCCCN1C(=O)CSc1nnc(-c2c[nH]c3ccccc23)o1 (configuration not stated)	55	14	18	-1	1
CC(=O)N(Cc1ccc(F)cc1)C1=C(NCCc2ccccc2)C(=O)c2ccccc2C1=O	.	31*	.	-9	21
O=C(NCc1ccco1)c1ccccc1Nc1ccc(F)cc1	110	32*	5	2	-5
O=C(CSc1ncnc2sc3c(c12)CCCC3)c1ccco1	38	46*	41	-7	0
Cc1cc(C)n(CC(=O)O)n1	85	.	-19	.	.
CCOC(=O)c1sc(NC(=O)CSc2nc(C)cc(C)n2)c(C#N)c1C	.	25	.	-4	-7
OCCCCNCc1ccc(OCc2ccc(Cl)cc2Cl)cc1	.	27	.	33	51*
O=C(Oc1nsnc1N1CCOCC1)N(c1ccccc1)c1ccccc1	96	30*	29	-24	15
Cc1ccc(-c2noc(C3CCCN(C(=O)c4ccc(F)cc4F)C3)n2)cc1 (configuration not stated)	48	11	39	-2	-2
CN1CC=C2C(C#N)=C(N)C(C#N)(C#N)[C@H](c3cccc(Cl)c3)C2C1 (some centres not stated)	104	6	4	6	7
NC(=O)C1CCN(C(c2ccccc2Cl)c2nnnn2Cc2ccc3c(c2)OCO3)CC1 (configuration not stated)	103	13	32	-17	-3
SMILES	HER2 expr 66K	PostGolgi ctrl	tolC growth inh	E coli WT exp	PostGolgi yeast
COC(=O)c1ccccc1NC(=O)N1c2ccccc2CC1C (configuration not stated)	68	48*	95*	-1	-3
CCOc1ccc(Cl)cc1/C=N/O	157	19	4	14	12
Cn1cc(SCC(=O)Nc2ccc3c(c2)OCCO3)c2ccccc21	.	3	.	-16	1
Cc1cccc(N=C2Sc3nc4c(C)c(C)ccc4cc3CN2CCN2CCOCC2)c1	.	97*	.	-1	46*
CC(C)Sc1nc(N2CCOCC2)c2c3c(sc2n1)COC(C)(C)C3	.	43*	.	-8	-3
Cc1cccc(C(=O)CC(=O)c2cc(Cl)ccc2O)c1	.	64*	.	49	50*
CCN1CCN(S(=O)(=O)c2ccc(OC)c(Br)c2)CC1	79	7	0	10	0
CN1CCN(C(=O)C(C(=O)c2ccc(F)cc2)n2ccccc2=O)CC1 (configuration not stated)	.	6	.	-11	-5
CC(C)n1c2ccccc2c2nc3ccccc3nc21	89	46*	100*	-2	1
COC(=O)c1ccccc1NC(=O)CSc1nnc(Cc2ccc(Cl)cc2)o1	81	26	42	-8	-17
c1ccc(-c2cccc(-c3ccccn3)n2)nc1	54	19	73*	68*	3
CCc1ccc(NC(=O)CSc2nnc(Cc3cccn3C)n2-c2ccc(F)cc2)cc1	85	9	66*	-15	-5
Cc1c(Cl)cccc1NC(=O)c1nc(C)n(-c2cc(OC(C)C)c(Cl)cc2Cl)n1	.	30*	.	-10	6
O=C(CSc1nc2ccccc2o1)N1CCN(C(=O)c2ccco2)CC1	90	9	22	4	-5
CCCN(CCC)c1nc(N)nc(-c2cc(Cl)ccc2OC)n1	.	56*	.	-12	9
Cc1cnc(-c2nnc(N(C)C(=O)c3ccncc3)s2)cn1	86	.	-21	.	.
Cc1cccc(NC(=O)Cn2cnc3c(cnn3-c3ccc(F)cc3)c2=O)c1C	122	46*	3	-4	-5
Cc1cc(Cl)ccc1OCC(=O)Nc1ccccc1N1CCOCC1	61	23	86*	-19	-5
CCCN(CC1CC1)C(=O)CSc1ncnc2sc(C)c(C)c12	.	37*	.	1	-6
Cc1ccc(C(=O)NNC(=O)C2CCCN(c3ncccn3)C2)cc1 (configuration not stated)	.	1	.	2	11
Cc1ccc(NC2c3ccccc3C(=O)N2CCN2CCOCC2)cc1 (configuration not stated)	.	-2	.	1	1
CCOC(=O)CCNC(=O)Nc1ccc2nc(C)n(Cc3cccc(Cl)c3)c(=O)c2c1	94	11	14	2	-15
CCN(CC)c1cc(C)c2cc(NC(=O)CNC(C)=O)ccc2n1	120	33*	13	1	18
COc1cccc(OCCc2c(C)n[nH]c2C)c1	.	0	.	5	21
CCn1c2c(c3cc(Br)ccc31)CCC/C2=N\O	115	41*	47	-1	6
N#Cc1c(C(F)(F)F)cc(-c2ccccc2)nc1SCC(=O)Nc1sc2c(c1C#N)CCC2	.	-1	.	-4	-8
N#CC1=C(N)OC2=C(C(=O)CCC2)C12CCC1(CC2)OCCO1	99	46*	-18	-1	-7
CCCc1[nH]nc2c1C(c1ccc(OC)c(CSC3=NCCS3)c1)C(C#N)=C(N)O2 (configuration not stated)	102	6	87*	5	-3

Compound activity as filed in PubChem BioAssay.
